Substitutions are numbered along the chain they refer to. Activity calls are given as the source filed them. The calls are words filed in the database; no cut-off is given here.
Tests used:
Androgen receptor [1] = target: T1, Androgen receptor (Homo sapiens, UniProt P10275); test: Inhibition of androgen receptor transcriptional activity in human LNCaP cells after 3 days by eGFP assay; format: cell-based
T1 sequence (P10275 whole entry): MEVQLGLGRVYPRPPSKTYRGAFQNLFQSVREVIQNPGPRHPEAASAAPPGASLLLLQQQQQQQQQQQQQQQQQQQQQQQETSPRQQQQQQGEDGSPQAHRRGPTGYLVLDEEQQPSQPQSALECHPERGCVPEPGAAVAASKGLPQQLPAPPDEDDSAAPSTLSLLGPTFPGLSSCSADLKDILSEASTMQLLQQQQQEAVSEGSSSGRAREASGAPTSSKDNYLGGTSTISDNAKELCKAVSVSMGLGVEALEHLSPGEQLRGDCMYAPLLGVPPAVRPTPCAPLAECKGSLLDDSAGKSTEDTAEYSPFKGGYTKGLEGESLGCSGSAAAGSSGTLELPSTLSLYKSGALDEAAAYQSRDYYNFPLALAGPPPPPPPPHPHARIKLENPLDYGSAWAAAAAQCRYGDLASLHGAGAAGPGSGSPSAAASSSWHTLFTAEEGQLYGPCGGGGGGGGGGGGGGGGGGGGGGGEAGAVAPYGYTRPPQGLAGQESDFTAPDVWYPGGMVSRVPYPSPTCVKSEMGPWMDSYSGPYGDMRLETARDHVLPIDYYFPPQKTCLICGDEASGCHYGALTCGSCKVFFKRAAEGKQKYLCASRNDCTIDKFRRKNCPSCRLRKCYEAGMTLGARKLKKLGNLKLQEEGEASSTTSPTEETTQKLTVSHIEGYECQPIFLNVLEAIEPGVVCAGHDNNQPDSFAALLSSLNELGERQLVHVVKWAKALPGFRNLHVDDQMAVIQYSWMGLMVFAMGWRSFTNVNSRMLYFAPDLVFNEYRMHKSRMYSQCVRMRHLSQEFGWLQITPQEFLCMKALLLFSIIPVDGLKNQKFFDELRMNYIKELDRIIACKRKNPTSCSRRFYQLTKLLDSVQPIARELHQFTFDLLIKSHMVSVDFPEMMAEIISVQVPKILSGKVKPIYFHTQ

[2] = target: T2, Androgen receptor (Homo sapiens) (UniProt P10275); test: Inhibition of androgen receptor V7 (unknown origin) expressed in human PC3 cells assessed as inhibition of transcription activity after 24 hrs by luciferase reporter gene assay; format: cell-based; settings: PC-3
T2 sequence (whole entry): T1 sequence (P10275 whole entry)
Procedure, shortened: (§1)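 PC3 cells were starved 5 days in RPMI 1640 with 5% charcoal-stripped serum and seeded at 5000 cells/well. After 24 h they were cotransfected with AR-V7 or hAR mutant plasmid plus 50 ng ARR3tk-luciferase. At 48 h post-transfection, compounds were added for 24 h with 0.1 nM R1881. Luminescence was read from passive-lysis-buffer lysates; mutant tests used 10 μM.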

[3] = target: T2, Androgen receptor (Homo sapiens); test: Displacement of androgen from androgen receptor (unknown origin) by Polarscreen competitor green assay
Androgen receptor [4] = target: T1, Androgen receptor; test: Inhibition of androgen receptor in human LNCaP cells assessed as inhibition of prostate-specific antigen secretion into media after 3 days; format: cell-based
[5] = target: T3, Estrogen receptor (Homo sapiens) (UniProt P03372); test: Inhibition of ERalpha (unknown origin) transcriptional activity at […]
T3 sequence (whole entry): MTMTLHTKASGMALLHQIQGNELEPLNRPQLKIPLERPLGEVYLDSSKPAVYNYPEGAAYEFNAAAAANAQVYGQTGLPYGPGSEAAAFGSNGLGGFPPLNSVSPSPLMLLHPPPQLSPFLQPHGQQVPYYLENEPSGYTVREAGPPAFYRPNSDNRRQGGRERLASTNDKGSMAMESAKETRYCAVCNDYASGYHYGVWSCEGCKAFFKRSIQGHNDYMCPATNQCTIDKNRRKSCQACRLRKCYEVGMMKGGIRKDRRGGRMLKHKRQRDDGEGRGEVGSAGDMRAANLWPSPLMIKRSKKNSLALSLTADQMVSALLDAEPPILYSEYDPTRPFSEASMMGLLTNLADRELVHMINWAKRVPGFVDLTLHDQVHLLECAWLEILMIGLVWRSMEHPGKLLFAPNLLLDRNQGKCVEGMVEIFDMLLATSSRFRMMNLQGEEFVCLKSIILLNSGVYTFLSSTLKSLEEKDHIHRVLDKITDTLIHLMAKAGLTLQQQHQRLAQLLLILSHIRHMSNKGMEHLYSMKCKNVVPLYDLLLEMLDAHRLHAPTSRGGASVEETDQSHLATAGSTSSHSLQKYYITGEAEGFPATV
Procedure, shortened: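 MCF-7 cells stably carrying an ERE-luciferase reporter were stimulated with 1 nM estradiol and treated with compound. Luciferase luminescence was read from passive-lysis-buffer lysates.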

[6] = tested on: T4, Androgen receptor (Homo sapiens), P10275 [Y594D]; test: Inhibition of human androgen receptor Y594D mutant expressed in human PC3 cells assessed as inhibition of transcription activity after 24 hrs by luciferase reporter gene assay; format: cell-based; settings: PC-3; procedure, shortened: as §1
T4 sequence (whole entry): T1 sequence (P10275 whole entry) with Y594D

[7] = target: T2, Androgen receptor (Homo sapiens); test: Binding affinity to biotinylated androgen receptor LBD (unknown origin) expressed in Escherichia coli BL21 by biolayer interferometry assay

For `c1ccc(-c2csc(N3CCOCC3)n2)cc1`, the IC50 (Androgen receptor [1]) was 330 nM, the inhibition [2] was “Dose-dependent effect” and the Activity [3] was “inactive”. For the same compound, the IC50 (Androgen receptor [4]) was 280 nM, the inhibition [5] was “inactive” and the inhibition [6] was “inactive”. For the same compound, the inhibition [7] was “inactive”.
`Brc1ncn(-c2csc(N3CCOCC3)n2)c1Br` was tested, and the IC50 (Androgen receptor [1]) was 120 nM, the inhibition [2] was “Dose-dependent effect” and the inhibition [3] was “inactive”. For the same compound, the IC50 (Androgen receptor [4]) was 170 nM, the inhibition [5] was “inactive” and the inhibition [6] was “inactive”. The Activity [7] was “inactive”.

From ChEMBL document CHEMBL3352043, “Discovery of small-molecule inhibitors selectively targeting the DNA-binding domain of the human androgen receptor” (J Med Chem, 2014)
